Active and inactive are the calls of the source. The rule behind the calls is not given here.
Legend:
MDA-MB-231 [1] = assay: Induction of morphological changes in human MDA-MB-231 cells assessed as increase in intracellular space at 5 umol/L after 48 hrs by inverted microscopic method; assay type: functional, cell-based
Method in brief: (§1)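 Cells cultured in DMEM/10% FBS at 37 °C, 5% CO2. Exposed 48 h to 5 µmol/L compound alongside DMSO controls. Morphology (cell number, rounding, spacing, apoptotic bodies, spindle shape) observed under an inverted microscope with CCD camera.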

HEL [2] = assay: Induction of morphological changes in HEL cells assessed as reduction in cell number at 5 umol/L after 48 hrs by inverted fluorescence microscopic analysis; assay type: functional, cell-based; conditions: Homo sapiens; method in brief: as §1
PC-3 [3] = assay: Cell cycle arrest in human PC3 cells assessed as decrease in S phase accumulation at 5 umol/L after 48 hrs by propidium iodide staining based flow cytometric method; assay type: functional
Method in brief: (§2)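 Cells grown in DMEM with 10% FBS and penicillin/streptomycin at 37 °C, 5% CO2, and passaged at least 3 times after thawing. Treated 48 h at 5 µmol/L, DMSO-treated controls. Harvested by trypsin, PBS-washed, fixed in ice-cold ethanol, blocked 1 h at 4 °C in 5% BSA/PBS, RNase 1 µg/mL 30 min at 37 °C, PI 20 µg/mL final. Phase percentages read from PI histograms. Mean ± SD, three independent experiments.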

HEL [4] = assay: Induction of apoptosis in HEL cells assessed as late apoptotic cells at 5 umol/L after 48 hrs by annexin V-FITC/propidium iodide staining based flow cytometry (reference value: 1.6 to 3.3%); assay type: functional, Homo sapiens
PC-3 [5] = assay: Growth inhibition of human PC3 cells at 5 umol/L after 48 hrs by MTT assay relative to control; assay type: functional; conditions: PC-3, 48 h, read-out: GI
Method in brief: (§3)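 Cells kept in DMEM/10% FBS at 37 °C, 5% CO2, seeded at 4×10^3–8×10^3 cells/well, 24 h attachment, then 48 h with compound at 5 µmol/L. MTT (5 mg/mL solution) added for 4 h at 37 °C, formazan taken up in DMSO, A490 read. Percent inhibition as mean ± SD of three independent experiments. Doxorubicin as positive control.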

K562 [6] = assay: Growth inhibition of human K562 cells at 5 umol/L after 48 hrs by MTT assay relative to control; assay type: functional; conditions: K562, 48 h, read-out: GI; method in brief: as §3
PC-3 [7] = assay: Cell cycle arrest in human PC3 cells assessed as decrease in G2 phase accumulation at 5 umol/L after 48 hrs by propidium iodide staining based flow cytometric method; assay type: functional; method in brief: as §2
K562 [8] = assay: Cytotoxicity against human K562 cells after 48 hrs by MTT assay; assay type: functional, cell-based
Method in brief: (§4)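 Cells kept in DMEM/10% FBS at 37 °C, 5% CO2, seeded at 4×10^3–8×10^3 cells/well and left 24 h to adhere. Exposed 48 h to a range of concentrations. MTT (5 mg/mL solution) added for 4 h at 37 °C, formazan dissolved in DMSO, absorbance read at 490 nm. IC50 derived from concentration–inhibition relation. Doxorubicin as positive control.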

MDA-MB-231 [9] = assay: Induction of apoptosis in human MDA-MB-231 cells assessed as effect on cell adherence at 5 umol/L after 48 hrs by inverted microscopic method; assay type: functional, cell-based; method in brief: as §1
HEL [10] = assay: Cell cycle arrest in HEL cells assessed as increase in G1 phase accumulation at 5 umol/L after 48 hrs by propidium iodide staining based flow cytometry; assay type: functional; conditions: Homo sapiens; method in brief: as §2
MDA-MB-231 [11] = assay: Induction of morphological changes in human MDA-MB-231 cells assessed as increase in cell rounding at 5 umol/L after 48 hrs by inverted microscopic method; assay type: functional, cell-based; method in brief: as §1
HEL [12] = assay: Growth inhibition of HEL cells at 5 umol/L after 48 hrs by MTT assay relative to control; assay type: functional; conditions: Homo sapiens, read-out: GI; method in brief: as §3
K562 [13] = assay: Potency index, ratio of compound effect to (E)-2-Hydroxy-4,4-dimethoxy-3,5-diprenylchalcone effect for growth inhibition of human K562 cells; assay type: functional
HEL [14] = assay: Cell cycle arrest in HEL cells assessed as decrease in S phase accumulation at 5 umol/L after 48 hrs by propidium iodide staining based flow cytometry; assay type: functional; conditions: Homo sapiens; method in brief: as §2
MDA-MB-231 [15] = assay: Cytotoxicity against human MDA-MB-231 cells after 48 hrs by MTT assay; assay type: functional, cell-based; method in brief: as §4
K562 [16] = assay: Induction of apoptosis in human K562 cells assessed as viable cells at 5 umol/L after 48 hrs by annexin V-FITC/propidium iodide staining based flow cytometry (reference value: 92.6%); assay type: functional; conditions: K562, 48 h, read-out: Activity
MDA-MB-231 [17] = assay: Induction of apoptosis in human MDA-MB-231 cells assessed as necrotic cells at 5 umol/L after 48 hrs by annexin V-FITC/propidium iodide staining based flow cytometry (reference value: 3.4%); assay type: functional
HEL [18] = assay: Induction of morphological changes in HEL cells assessed as formation of apoptotic bodies at 5 umol/L after 48 hrs by inverted fluorescence microscopic analysis; assay type: functional, cell-based; conditions: Homo sapiens; method in brief: as §1
PC-3 [19] = assay: Cell cycle arrest in human PC3 cells assessed as increase in G1 phase accumulation at 5 umol/L after 48 hrs by propidium iodide staining based flow cytometric method; assay type: functional; method in brief: as §2
HEL [20] = assay: Induction of apoptosis in HEL cells assessed as viable cells at 5 umol/L after 48 hrs by annexin V-FITC/propidium iodide staining based flow cytometry (reference value: 93.1 to 94%); assay type: functional; conditions: Homo sapiens, read-out: Activity
HEL [21] = assay: Induction of apoptosis in HEL cells assessed as necrotic cells at 5 umol/L after 48 hrs by annexin V-FITC/propidium iodide staining based flow cytometry (reference value: 0.3 to 1%); assay type: functional, Homo sapiens
K562 [22] = assay: Induction of morphological changes in human K562 cells assessed as increase in formation of apoptotic bodies at 5 umol/L after 48 hrs by inverted microscopic method; assay type: functional, cell-based; method in brief: as §1
MDA-MB-231 [23] = assay: Induction of apoptosis in human MDA-MB-231 cells assessed as spindle like formation at 5 umol/L after 48 hrs by inverted microscopic method; assay type: functional, cell-based; method in brief: as §1
PC-3 [24] = assay: Potency index, ratio of compound effect to (E)-2-Hydroxy-4,4-dimethoxy-3,5-diprenylchalcone effect for growth inhibition of human PC3 cells; assay type: functional
HEL [25] = assay: Induction of apoptosis in HEL cells assessed as early apoptotic cells at 5 umol/L after 48 hrs by annexin V-FITC/propidium iodide staining based flow cytometry (reference value: 2.6 to 4.2%); assay type: functional, Homo sapiens
K562 [26] = assay: Cell cycle arrest in human K562 cells assessed as decrease in G2 phase accumulation at 5 umol/L after 48 hrs by propidium iodide staining based flow cytometry; assay type: functional; method in brief: as §2
HEL [27] = assay: Potency index, ratio of compound effect to (E)-2-Hydroxy-4,4-dimethoxy-3,5-diprenylchalcone effect for growth inhibition of HEL cells; assay type: functional, Homo sapiens
MDA-MB-231 [28] = assay: Induction of apoptosis in human MDA-MB-231 cells assessed as viable cells at 5 umol/L after 48 hrs by annexin V-FITC/propidium iodide staining based flow cytometry (reference value: 91.3%); assay type: functional; conditions: MDA-MB-231, 48 h, read-out: Activity
K562 [29] = assay: Induction of apoptosis in human K562 cells assessed as necrotic cells at 5 umol/L after 48 hrs by annexin V-FITC/propidium iodide staining based flow cytometry (reference value: 1.2%); assay type: functional
HEL [30] = assay: Cytotoxicity against HEL cells after 48 hrs by MTT assay; assay type: functional, cell-based; conditions: Homo sapiens; method in brief: as §4

## COc1c(CC=C(C)C)cc(C(=O)/C=C/c2cccnc2)c(O)c1CC=C(C)C
MDA-MB-231 [1]
  Activity: Active
HEL [2]
  Activity: Active
PC-3 [3]
  Activity: Active
HEL [4]
  Activity: 7.1%
PC-3 [5]
  inhibition of growth at 5 µM: 90.4%
K562 [6]
  inhibition of growth at 5 µM: 86.2%
PC-3 [7]
  Activity: Active
K562 [8]
  Activity: Dose-dependent effect
K562 [8]; K562, 48 h
  IC50: 2640 nM
MDA-MB-231 [9]
  Activity: Active
HEL [10]
  Activity: Active
MDA-MB-231 [11]
  Activity: Active
HEL [12]
  inhibition of growth at 5 µM: 91.7%
K562 [13]
  Ratio: 3 - 4
HEL [14]
  Activity: Active
MDA-MB-231 [15]
  Activity: Dose-dependent effect
MDA-MB-231 [15]; MDA-MB-231, 48 h
  IC50: 3140 nM
K562 [16]
  viability at 5 µM: 64%
MDA-MB-231 [17]
  Activity: 14.1%
HEL [18]
  Activity: inactive
PC-3 [19]
  Activity: Active
HEL [20]
  viability at 5 µM: 82.4%
HEL [21]
  Activity: 4.9%
K562 [22]
  Activity: Active
MDA-MB-231 [23]
  Activity: Active
PC-3 [24]
  Ratio: 3 - 4
HEL [25]
  Activity: 5.6%
K562 [26]
  Activity: Active
HEL [27]
  Ratio: 3 - 4
MDA-MB-231 [28]
  viability at 5 µM: 35.2%
K562 [29]
  Activity: 11.3%
HEL [30]
  Activity: Dose-dependent effect
  IC50: 1850 nM

Reference: ChEMBL document CHEMBL4052614, “Novel 3',5'-diprenylated chalcones inhibited the proliferation of cancer cells in vitro by inducing cell apoptosis and arresting cell cycle phase” (Eur J Med Chem, 2017)
